Experimental data collected from several papers.
Lines come from different studies, so protocols differ.
Target: Myosin light chain kinase 2, skeletal/cardiac muscle (MYLK2, Homo sapiens, UniProt Q9H1R3)

`CCOC(=O)c1cc2cc(-c3cc(C(=O)NCc4ccc(C(=O)O)cc4)nn3C)ccc2[nH]1` gave a remaining binding of 89% (cell-free assay; competition with immobilised ligand; 0.1 µM).
With `c1cnn2ncc(-c3ccnc(N4CCC45COC5)n3)c2c1` the remaining binding was 77% (binding; 1 µM).
With `Cc1cnc(Nc2ccc(C(=O)N3CCC(N4CCCC4)CC3)cc2)nc1-c1cc2ccccc2s1` the remaining binding was 1.8% (binding; competition with immobilised ligand; 1 µM).
The remaining binding of `COc1cnc(Nc2cccc(S(N)(=O)=O)c2)nc1N1CCN(c2ccccc2)C(=O)C1` is reported as 100% (binding; competition with immobilised ligand; 1 µM).
`O=C(Nc1c[nH]nc1C(=O)NC1CCNCC1)c1cc(F)cc(F)c1` has a remaining binding of 88% (binding; competition with immobilised ligand; 1 µM).
For `N[C@@H]1CCN(c2nccc(-c3cnn4ncccc34)n2)C1`, the remaining binding was 98% (binding; 1 µM).
For `O=C(N1CCS(=O)(=O)CC1)N1C[C@H](c2ccc(OC(F)(F)F)cc2)C[C@H](c2nc(C3CC3)no2)C1`, the remaining binding was 100% (cell-free assay; competition with immobilised ligand; 1 µM).
`CN(CCCC(F)(F)F)c1nccc(-c2cnn3ncccc23)n1` has a remaining binding of 98% (binding; 1 µM).
The remaining binding of `CCC(=O)N[C@@H]1CC[C@H](C(=O)N(C)c2ccc(-c3nc4ccccc4o3)cc2)C1` is reported as 79% (cell-free assay; competition with immobilised ligand; 1 µM).
The remaining binding of `COc1ccnn2ncc(-c3ccnc(N(C)C)n3)c12` is reported as 96% (binding; 1 µM).
`C=CC(=O)N1CCC(C(=O)NCC(=O)N2CCN(c3nc(-c4cnc(N)nc4C(F)F)nc(N4CCOCC4)n3)CC2)CC1` gave a remaining binding of 97% (binding; competition with immobilised ligand; 1 µM).
`CC(=O)C1=C(C)N(c2cccc(C(F)(F)F)c2)C(=O)N[C@@H]1c1ccc(C#N)nc1` gave a remaining binding of 100% (cell-free assay; competition with immobilised ligand; 1 µM).
`CN(c1nccc(-c2cnn3ncccc23)n1)C1CC1` has a remaining binding of 100% (binding; 1 µM).
With `COc1ccc2cc(OCC3(C(=O)O)CN(C(=O)c4ccc(F)cc4)C3)ccc2c1` the remaining binding was 100% (cell-free assay; competition with immobilised ligand; 1 µM).
For `COc1cnc(Nc2cccc(S(N)(=O)=O)c2)nc1N1CCN(c2ccccc2)CC1`, the remaining binding was 100% (binding; competition with immobilised ligand; 1 µM).
With `O=C(NCCCN1CCOCC1)c1ccc(Nc2nccc(-c3cc4ccccc4s3)n2)cc1` the remaining binding was 9.1% (binding; competition with immobilised ligand; 1 µM).
`CS(=O)(=O)c1cc(C2(NC(=O)c3cncc4c3cnn4-c3ccc(F)cc3)CC2)ccn1` has a remaining binding of 100% (cell-free assay; competition with immobilised ligand; 1 µM).
The remaining binding of `CCN1CCN(Cc2ccc(C(=O)Nc3ccc(C)c(Oc4ccc5c(c4)CC(=O)N5)c3)cc2C(F)(F)F)CC1` is reported as 100% (binding; competition with immobilised ligand; 1 µM).
For `C[C@H]1CCN(c2nccc(-c3cnn4ncccc34)n2)C1`, the remaining binding was 79% (binding; 1 µM).
With `O=C(c1ccc(Nc2ncc(Cl)c(-c3ccc(Cl)s3)n2)cc1)N1CCC(N2CCCC2)CC1` the remaining binding was 2.4% (binding; competition with immobilised ligand; 1 µM).
